The source of these data is ChEMBL document CHEMBL4038317, “Discovery of a Benzamide Derivative That Protects Pancreatic β-Cells against Endoplasmic Reticulum Stress” (J Med Chem, 2017).

As a reminder, the EC50 is the concentration that produces a half-maximal response. As a reminder, the IC50 is the concentration that gives 50% inhibition.

Data set [1] relates to INS1. Put plainly: Cytoprotective activity in rat INS-1 cells assessed as protection against tunicamycin-induced ER stress-mediated reduction in cell viability after 3 days by CellTiter-Glo assay relative tunicamycin. As to conditions: INS1, 72 h. The class given is functional. The method in brief: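 INS-1 cells, 3×10^3 per well, were co-treated with tunicamycin 0.1 μg/mL and compound for 72 h. Viability was read as intracellular ATP by luminescence and expressed as fold of no-tunicamycin cells. EC50 and maximum activity were taken as the increase in viability versus tunicamycin alone. Triplicate wells, three independent experiments.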
Background: ATP-based viability assays read luminescence as a measure of living cells.

In data set [2] the test system is Mus musculus. In words: Antidiabetic activity in STZ-induced diabetic C57BL/6 mouse model assessed as total pancreatic islet beta-cell area at 5 mg/kg, ip administrated qd with streptozotocin for 5 days followed by compound administration alone for 2 more weeks by DAPI-staining based confocal microscopic analysis (reference value: 30.2 +/- 7.9%). It counts as functional. The method in brief: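 At the end of treatment in the STZ mouse model, pancreases were formalin-fixed, paraffin-embedded and serially sectioned at 100 μm intervals. Six sections were stained for insulin and glucagon with DAPI counterstain and imaged by confocal microscopy. Insulin-positive cells demarcated islets; total islet area per section and cells per islet were quantified.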

The next data set is filed under the species Rattus norvegicus. In words: Inhibition of IRE1alpha activation in rat INS-1 cells assessed as suppression of tunicamycin-induced increase in XBP1 mRNA levels up to 10 uM after 8 hrs by agarose gel electrophoresis method. It counts as cell-based. The method in brief: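 INS-1 cells were exposed to tunicamycin 0.1 μg/mL with compound or DMSO for 8 h. Total XBP1 mRNA was amplified by RT-PCR, and the spliced and unspliced forms were separated electrophoretically.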

The subject of data set [3] is INS1. In words: Effect on CHOP mRNA level in rat INS-1 cells up to 10 uM after 8 hrs by qRT-PCR analysis. The following applies: ins1, 8 h. The class given is ADME, cell-based. The method in brief:
(§1)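 INS-1 cells, 4×10^5 per well, were exposed to tunicamycin 0.1 μg/mL with compound or DMSO for 8 h. qRT-PCR for ATF4, CHOP, Bip, GRP94, or spliced XBP1 using splicing-specific primers. Values were normalized to cyclophilin A by ΔΔCt and given as fold over untreated control. Triplicate wells, 3 independent experiments.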
On the technique in general: Real-time PCR tracks product formation cycle by cycle.

The test system of data set [4] is INS1. Put plainly: Protection against tunicamycin ER stress-induced suppression of MafA mRNA expression in rat INS-1 cells up to 1 uM after 24 hrs by qRT-PCR analysis. The class given is functional, cell-based. The method in brief: (§2)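 INS-1 cells were exposed to tunicamycin 0.1 μg/mL with compound or DMSO for 24 h. INS1, INS2, PDX1 and MafA mRNA were measured by qRT-PCR and normalized to cyclophilin A by the comparative Ct method. Triplicate wells, 3 independent experiments.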

Data set [5] deals with INS1. In words: Cytoprotective activity in rat INS-1 cells assessed as protection against tunicamycin-induced ER stress-mediated reduction reduction in cell viability up to 10 uM after 3 days by MTT assay. It counts as functional, cell-based. The method in brief:
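INS-1 cells, 3×10^3 per well, were exposed to tunicamycin 0.1 μg/mL with compound for 72 h. MTT was added for 3 h at 37 °C, then crystal-dissolving solution for 4 h, and absorbance read at 570 nm. Triplicate wells, three independent experiments.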

The test system of data set [6] is INS1. Put plainly: Cytoprotective activity in rat INS-1 cells assessed as protection against tunicamycin-induced ER stress-mediated reduction in cell viability after 3 days by CellTiter-Glo assay. The following applies: INS1, 72 h.
The target of data set [7] is T1, Eukaryotic translation initiation factor 2-alpha kinase 3 (Rattus norvegicus) (UniProt Q9Z1Z1).
T1 sequence (whole entry): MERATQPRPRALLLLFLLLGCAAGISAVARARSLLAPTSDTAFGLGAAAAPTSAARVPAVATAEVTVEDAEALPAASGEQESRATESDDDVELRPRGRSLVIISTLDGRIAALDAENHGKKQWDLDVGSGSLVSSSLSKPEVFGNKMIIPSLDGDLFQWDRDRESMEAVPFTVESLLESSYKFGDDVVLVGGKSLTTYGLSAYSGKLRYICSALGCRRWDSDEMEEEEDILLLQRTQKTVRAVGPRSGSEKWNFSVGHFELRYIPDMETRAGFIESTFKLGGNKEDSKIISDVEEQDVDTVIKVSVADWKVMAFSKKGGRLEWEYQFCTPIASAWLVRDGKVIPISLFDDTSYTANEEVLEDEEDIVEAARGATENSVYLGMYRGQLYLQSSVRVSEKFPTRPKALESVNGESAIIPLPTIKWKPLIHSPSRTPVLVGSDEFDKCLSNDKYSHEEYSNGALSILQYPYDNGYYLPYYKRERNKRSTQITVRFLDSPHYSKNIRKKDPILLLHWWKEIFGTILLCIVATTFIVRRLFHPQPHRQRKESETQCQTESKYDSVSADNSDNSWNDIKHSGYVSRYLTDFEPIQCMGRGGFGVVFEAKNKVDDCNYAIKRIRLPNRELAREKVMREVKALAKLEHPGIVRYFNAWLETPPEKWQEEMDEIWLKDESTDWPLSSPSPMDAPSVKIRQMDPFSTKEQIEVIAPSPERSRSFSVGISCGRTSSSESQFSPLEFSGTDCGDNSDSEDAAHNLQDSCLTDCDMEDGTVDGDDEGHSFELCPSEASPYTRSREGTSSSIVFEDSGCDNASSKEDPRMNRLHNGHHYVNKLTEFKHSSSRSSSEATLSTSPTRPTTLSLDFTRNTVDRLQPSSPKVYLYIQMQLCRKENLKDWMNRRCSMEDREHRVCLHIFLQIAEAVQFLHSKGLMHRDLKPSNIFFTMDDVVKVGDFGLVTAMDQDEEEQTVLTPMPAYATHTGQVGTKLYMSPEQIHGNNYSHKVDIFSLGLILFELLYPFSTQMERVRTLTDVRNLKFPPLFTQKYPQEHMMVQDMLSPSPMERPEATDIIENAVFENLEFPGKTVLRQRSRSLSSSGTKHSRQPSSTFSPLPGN
Put plainly: Inhibition of PERK activation in rat INS-1 cells assessed as suppression of tunicamycin-induced increase in ATF4 mRNA levels up to 10 uM after 8 hrs by qRT-PCR analysis. It counts as cell-based. The method in brief:
as §1

For data set [8], the system named is Mus musculus. In words: Antidiabetic activity in STZ-induced diabetic C57BL/6 mouse model assessed as decrease in blood glucose level at 5 mg/kg, ip administrated qd with streptozotocin for 5 days followed by compound administration alone for 2 more weeks. It counts as functional, organism-based. The following applies: TDE = time-dependent effect.
For data set [9], the system named is Mus musculus. In words: Antidiabetic activity in STZ-induced diabetic C57BL/6 mouse model assessed as blood glucose level at 5 mg/kg, ip administrated qd with streptozotocin for 5 days followed by compound administration alone for 2 more weeks measured on every third day during 5 hr fasting (reference value: 422 mg/dL). It counts as functional.
Data set [10] concerns INS1. Put plainly: Protection against tunicamycin ER stress-induced suppression of INS2 mRNA expression in rat INS-1 cells up to 1 uM after 24 hrs by qRT-PCR analysis. The class given is functional, cell-based. The method in brief:
as §2

The target of data set [11] is T2, Eukaryotic translation initiation factor 2-alpha kinase 3 (Rattus norvegicus, UniProt Q9Z1Z1).
T2 sequence (Q9Z1Z1 whole entry): T1 sequence (whole entry)
Put plainly: Inhibition of PERK activation in rat INS-1 cells assessed as suppression of tunicamycin-induced CHOP mRNA expression after 8 hrs by qRT-PCR analysis. The class given is cell-based. The method in brief: as §1

Data set [12] deals with INS1. Put plainly: Cytoprotective activity against tunicamycin ER stress-induced apoptosis in rat INS-1 cells assessed as viable cells at 0.1 uM after 48 hrs by phase contrast microscopic analysis. It counts as functional, cell-based. The method in brief:
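INS-1 cells were exposed to tunicamycin 0.1 μg/mL with compound (0.1 μM) or DMSO for 48 h. Live-cell phase-contrast images were taken at 10×; 3 independent experiments.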

The source made the active and inactive calls. No cut-off for these calls is given here.

`O=C(NCc1ccc(C(F)(F)F)cc1)c1cccc(CN2CCCCC2)c1`: in the data set with INS1 [1], the Emax came to 97%. In addition, the Activity in the data set with Mus musculus [2] is 67.4%; with INS1 [3], “Non-Toxic”; in the data set on Mus musculus [8], “Tde”; with Mus musculus [9] it was 314 mg/dL. For the same compound, the inhibition result (in the data set filed under Rattus norvegicus; in [7]) was “Active” throughout. Moreover, the outcome with INS1 [4], in the data set on INS1 [5], with INS1 [10] and with INS1 [12] was Active. The EC50 in the data set with INS1 [6] came to 30 nM. The IC50 in data set [11] turned out to be 37 nM.
